The values that follow come from ChEMBL document CHEMBL1914395, “Design, synthesis, and biological evaluation of callophycin A and analogues as potential chemopreventive and anticancer agents” (Bioorg Med Chem, 2011).

Broadly, the inhibition is the drop in the measured response relative to a control, in per cent. One may read the IC50 as the concentration at which inhibition is half-maximal.

For test [1], the system named is HEK293. Nature of the test: Inhibition of TNF-alpha-induced NFkappaB activation in human HEK293 cells at 50 uM after 6 hrs by luciferase assay relative to control. The class given is cell-based. The method in brief: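 Cells incubated 6 h with TNFα plus test compound, then luciferase activity measured. Results expressed as percent of TNFα-treated control. Screening concentration 50 μM.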

Test [2] deals with NAD(P)H dehydrogenase [quinone] 1 (Mus musculus) (UniProt Q64669). Nature of the test: Induction of quinone reductase 1 activity in mouse Hepa-1c1c7 cells assessed as cell survival at 50 uM by MTT assay relative to control. The class given is cell-based. A general note: Tetrazolium assays rely on reduction of a dye to a coloured formazan, in cell work by metabolically active cells.
NAD(P)H dehydrogenase [quinone] 1 (Mus musculus), sequence (Q64669 whole entry): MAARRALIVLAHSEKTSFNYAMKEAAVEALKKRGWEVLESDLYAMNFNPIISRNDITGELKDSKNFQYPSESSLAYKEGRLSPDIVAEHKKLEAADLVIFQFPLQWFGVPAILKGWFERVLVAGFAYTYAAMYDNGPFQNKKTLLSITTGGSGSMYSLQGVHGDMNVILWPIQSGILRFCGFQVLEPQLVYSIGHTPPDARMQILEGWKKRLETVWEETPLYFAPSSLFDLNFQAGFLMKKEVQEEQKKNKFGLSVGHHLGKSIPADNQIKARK

Test [3] has as its target T1, Nitric oxide synthase, inducible (Mus musculus) (UniProt P29477).
T1 sequence (whole entry): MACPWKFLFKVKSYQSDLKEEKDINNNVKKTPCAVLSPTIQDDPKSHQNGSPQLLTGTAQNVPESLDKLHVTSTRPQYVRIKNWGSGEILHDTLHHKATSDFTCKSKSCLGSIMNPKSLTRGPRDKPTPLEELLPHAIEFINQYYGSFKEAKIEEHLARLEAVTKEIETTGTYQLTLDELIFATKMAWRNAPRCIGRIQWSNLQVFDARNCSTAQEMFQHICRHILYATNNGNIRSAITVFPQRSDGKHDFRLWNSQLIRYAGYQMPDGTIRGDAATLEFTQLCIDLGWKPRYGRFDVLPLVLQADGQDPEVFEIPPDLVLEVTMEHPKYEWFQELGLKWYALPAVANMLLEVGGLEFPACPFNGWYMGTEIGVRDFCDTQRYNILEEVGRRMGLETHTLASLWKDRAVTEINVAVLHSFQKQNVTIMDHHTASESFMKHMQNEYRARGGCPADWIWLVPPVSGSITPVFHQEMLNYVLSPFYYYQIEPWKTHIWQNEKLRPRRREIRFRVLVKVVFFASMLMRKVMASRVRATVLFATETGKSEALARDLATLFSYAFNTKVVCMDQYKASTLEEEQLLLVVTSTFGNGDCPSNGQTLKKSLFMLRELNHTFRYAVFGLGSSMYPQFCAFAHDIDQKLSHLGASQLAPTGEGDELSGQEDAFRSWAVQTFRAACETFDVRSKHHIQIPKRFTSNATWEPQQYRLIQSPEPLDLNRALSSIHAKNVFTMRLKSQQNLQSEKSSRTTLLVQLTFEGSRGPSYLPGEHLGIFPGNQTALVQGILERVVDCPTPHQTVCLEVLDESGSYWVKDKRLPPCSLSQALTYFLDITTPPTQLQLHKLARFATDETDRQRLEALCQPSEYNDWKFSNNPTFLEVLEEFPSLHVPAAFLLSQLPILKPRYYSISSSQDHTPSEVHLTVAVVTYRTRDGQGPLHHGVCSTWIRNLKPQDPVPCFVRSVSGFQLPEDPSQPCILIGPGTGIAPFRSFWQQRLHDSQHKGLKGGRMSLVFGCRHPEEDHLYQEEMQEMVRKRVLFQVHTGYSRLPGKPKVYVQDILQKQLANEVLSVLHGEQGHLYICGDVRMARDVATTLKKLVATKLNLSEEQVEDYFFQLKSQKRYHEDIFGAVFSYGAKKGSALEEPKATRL
The test is described as follows: Inhibition of iNOS-mediated nitric oxide production in LPS-stimulated mouse RAW 264.7 cells assessed as cell survival at 50 uM pretreated 15 mins before LPS challenge measured after 20 hrs relative to control. The class given is cell-based. The method in brief:
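RAW 264.7 cells were incubated at 37°C, 5% CO2 for 24 h. They were then exposed to compound for 15 min before LPS (1 μg/mL) was added for 20 h. Cytotoxicity was measured by SRB staining under the same conditions. Survival is expressed as % relative to vehicle-treated controls at 50 μM.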

Test [4] deals with MCF7. The test is described as follows: Antiproliferative activity against human MCF7 cells assessed as survival at 50 uM after 72 hrs by SRB assay relative to control. The class given is functional. Particulars: MCF7, 72 h, read-out: Survival. The essentials: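 MCF7 cells (1 × 10^4 per well) were plated onto compound and kept at 37°C, 5% CO2 for 72 h. Cells were fixed in 10% TCA for 30 min and stained with 0.4% SRB in 1% acetic acid for 30 min. Bound dye was dissolved in 10 mM Tris (pH 10.0) and read at 515 nm. Survival is given as % of DMSO-treated controls, screened at 50 μM.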

The subject of test [5] is HEK293. The test is described as follows: Inhibition of TNF-alpha-induced NFkappaB activation in human HEK293 cells assessed as cell survival at 50 uM after 6 hrs by luciferase assay relative to control. The class given is cell-based.
Test [6] deals with MCF7. The test is described as follows: Antiproliferative activity against human MCF7 cells after 72 hrs by SRB assay. The class given is functional, cell-based. Particulars: MCF7, 72 h. The method in brief:
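MCF7 cells, 1 × 10^4 per well, plated directly onto compounds and incubated 72 h at 37°C, 5% CO2. Fixed with 10% TCA, stained with 0.4% SRB in 1% acetic acid. Bound dye dissolved in 10 mM Tris pH 10.0, absorbance read at 515 nm. Survival expressed relative to DMSO-treated controls.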
In general terms: In SRB staining, fixed cells bind dye roughly in proportion to their protein.

The target in test [7] is T2, Aromatase (Homo sapiens, UniProt P11511).
T2 sequence (P11511 whole entry): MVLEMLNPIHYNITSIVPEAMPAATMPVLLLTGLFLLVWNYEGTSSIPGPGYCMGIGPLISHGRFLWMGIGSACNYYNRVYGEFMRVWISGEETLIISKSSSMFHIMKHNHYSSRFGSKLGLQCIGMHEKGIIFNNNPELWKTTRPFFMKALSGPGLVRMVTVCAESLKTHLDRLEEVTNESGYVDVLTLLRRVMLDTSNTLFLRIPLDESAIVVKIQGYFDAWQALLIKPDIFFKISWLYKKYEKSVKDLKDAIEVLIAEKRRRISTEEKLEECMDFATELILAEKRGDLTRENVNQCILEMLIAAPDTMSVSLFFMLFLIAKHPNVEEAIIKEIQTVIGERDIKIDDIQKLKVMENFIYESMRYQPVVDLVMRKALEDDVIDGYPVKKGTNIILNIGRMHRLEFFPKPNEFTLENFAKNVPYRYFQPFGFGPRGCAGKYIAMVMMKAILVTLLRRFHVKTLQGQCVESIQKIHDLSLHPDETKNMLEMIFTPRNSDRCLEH
Nature of the test: Inhibition of aromatase at 50 uM after 10 mins preincubation by plate reader relative to control. The essentials:
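CYP19 enzyme. Compound pre-incubated 10 min with an NADPH-regenerating system (NADP+, glucose 6-phosphate, G6PDH, MgCl2, albumin) in 50 mM potassium phosphate pH 7.4. Enzyme and 0.4 μM dibenzylfluorescein substrate then added, 30 min at 37 °C. Quenched with 2 N NaOH and incubated a further 2 h at 37 °C. Fluorescence read at ex 485/em 530 nm. Compound tested at 50 μM.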

For test [8], the target named is T2, Aromatase. Nature of the test: Inhibition of aromatase after 10 mins preincubation by plate reader relative to control.
Test [9] addresses T1, Nitric oxide synthase, inducible (Mus musculus). Nature of the test: Inhibition of iNOS-mediated nitric oxide production in LPS-stimulated mouse RAW 264.7 cells at 50 uM pretreated 15 mins before LPS challenge measured after 20 hrs relative to control. The class given is cell-based. The essentials:
(§1)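 RAW 264.7 cells cultured 24 h at 37°C, then given serially diluted compounds for 15 min before LPS (1 μg/mL) for 20 h. Nitrite in the medium measured with Griess reagent at 540 nm against a sodium nitrite standard curve. Cytotoxicity checked by SRB under the same conditions.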

Test [10] concerns the target T3, Nitric oxide synthase, inducible (Mus musculus, UniProt P29477).
T3 sequence (P29477 whole entry): T1 sequence (whole entry)
The test is described as follows: Inhibition of iNOS-mediated nitric oxide production in LPS-stimulated mouse RAW 264.7 cells pretreated 15 mins before LPS challenge measured after 20 hrs relative to control. The class given is cell-based. The method in brief:
as §1

The target of test [11] is NAD(P)H dehydrogenase [quinone] 1 (Mus musculus) (UniProt Q64669). The test is described as follows: Induction of quinone reductase 1 activity in mouse Hepa-1c1c7 cells at 50 uM by MTT assay relative to untreated control. The class given is cell-based. The essentials:
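Hepa 1c1c7 murine hepatoma cells treated with compound at 50 μM. QR1 measured by NADPH-dependent, menadiol-mediated reduction of MTT to formazan. Protein measured by crystal violet staining of identical plates. Specific activity is nmol formazan per mg protein per min. Induction ratio is treated versus DMSO-treated control.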

Consider `COC(=O)[C@@H]1Cc2c([nH]c3ccccc23)CN1S(=O)(=O)c1ccc(C)cc1`, for which the inhibition in [1] turned out to be 6%; in [9] it was 73.8%. Also, the results for the Survival in test [2], in test [3] and in [5] were 61%, 116% and 171%, respectively. For the same compound, the viability at 50 µM in test [4] amounted to 19%. Moreover, the IC50 in [6] was found to be 37 µM; in test [8], 63.2 µM; in test [10], 22.6 µM. The same compound returned an inhibition at 50 µM in [7] of 41.7%. For the same compound, in test [11], the Ratio was 1.3.
